Assay results taken from ChEMBL document CHEMBL4038309, “Design and Synthesis of Chlorinated and Fluorinated 7-Azaindenoisoquinolines as Potent Cytotoxic Anticancer Agents That Inhibit Topoisomerase I” (J Med Chem, 2017).
Activity calls are given as the source filed them. The rule behind the calls is not given here.

Columns and labels:
MCF7 = experiment: Antiproliferative activity against human MCF7 cells assessed as growth inhibition; assay type: functional
Procedure, shortened: (§1)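 NCI-60 screen: single-dose pre-screen at 10 μM, then five concentrations from 0.01 to 100 μM. Values beyond the tested range are recorded as 0.01 or 100 μM.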

SF-539 = experiment: Antiproliferative activity against human SF539 cells assessed as growth inhibition; assay type: functional; procedure, shortened: as §1
[1] = molecular target: T1, DNA topoisomerase 1 (Homo sapiens) (UniProt P11387); experiment: Inhibition of recombinant Top1 (unknown origin) assessed as Top 1 mediated DNA cleavage using 3'-[32P]-labeled 117 bp DNA as substrate at 0.1 to 100 uM after 20 mins by PAGE analysis
T1 sequence (whole entry): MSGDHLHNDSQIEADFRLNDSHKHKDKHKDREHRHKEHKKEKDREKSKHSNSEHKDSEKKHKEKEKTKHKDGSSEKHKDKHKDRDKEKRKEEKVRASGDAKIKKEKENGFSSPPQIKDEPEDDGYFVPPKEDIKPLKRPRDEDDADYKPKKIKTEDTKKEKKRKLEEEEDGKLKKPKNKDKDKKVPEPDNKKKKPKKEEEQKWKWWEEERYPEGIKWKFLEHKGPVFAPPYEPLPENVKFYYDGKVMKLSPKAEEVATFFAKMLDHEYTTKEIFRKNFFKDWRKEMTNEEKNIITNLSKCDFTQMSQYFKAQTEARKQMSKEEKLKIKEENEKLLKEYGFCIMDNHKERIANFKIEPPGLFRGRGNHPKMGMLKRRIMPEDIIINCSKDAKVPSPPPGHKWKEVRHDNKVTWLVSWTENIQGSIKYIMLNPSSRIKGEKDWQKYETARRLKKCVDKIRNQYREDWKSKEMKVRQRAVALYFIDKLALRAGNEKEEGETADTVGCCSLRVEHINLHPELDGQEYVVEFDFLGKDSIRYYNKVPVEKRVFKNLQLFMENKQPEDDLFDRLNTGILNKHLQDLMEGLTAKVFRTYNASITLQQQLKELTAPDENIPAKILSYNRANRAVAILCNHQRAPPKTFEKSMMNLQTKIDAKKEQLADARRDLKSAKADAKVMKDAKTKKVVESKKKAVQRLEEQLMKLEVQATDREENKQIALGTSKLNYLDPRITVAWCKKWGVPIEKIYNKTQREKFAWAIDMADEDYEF
Procedure, shortened: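 About 2 nM 3'-[32P]-labeled DNA with recombinant Top1 in 10 mM Tris-HCl pH 7.5, 50 mM KCl, 5 mM MgCl2, 0.1 mM EDTA, 15 μg/mL BSA, 25 °C, 20 min. Compound at 0.1, 1, 10 and 100 μM. Stopped with 0.5% SDS and formamide dye, then run on 20% denaturing PAGE with phosphorimaging.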

[2] = molecular target: T2, Tyrosyl-DNA phosphodiesterase 2 (Homo sapiens, UniProt O95551); experiment: Inhibition of recombinant human TDP2 using 3'-labeled alpha-[32P]-cordycepin as substrate after 15 mins
T2 sequence (O95551 whole entry): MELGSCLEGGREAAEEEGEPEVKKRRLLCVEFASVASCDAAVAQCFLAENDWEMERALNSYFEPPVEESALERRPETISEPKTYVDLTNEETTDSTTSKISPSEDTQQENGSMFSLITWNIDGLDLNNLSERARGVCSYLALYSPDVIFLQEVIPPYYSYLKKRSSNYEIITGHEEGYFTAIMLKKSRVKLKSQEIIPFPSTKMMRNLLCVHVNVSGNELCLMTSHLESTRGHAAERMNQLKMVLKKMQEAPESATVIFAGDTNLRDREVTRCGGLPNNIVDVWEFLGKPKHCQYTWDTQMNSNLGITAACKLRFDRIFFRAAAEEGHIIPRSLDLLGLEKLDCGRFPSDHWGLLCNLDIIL

UACC-62 = experiment: Antiproliferative activity against human UACC62 cells assessed as growth inhibition; assay type: functional; procedure, shortened: as §1
SN12C = experiment: Antiproliferative activity against human SN12C cells assessed as growth inhibition; assay type: functional; procedure, shortened: as §1
HCT-116 = experiment: Antiproliferative activity against human HCT116 cells assessed as growth inhibition; assay type: functional; procedure, shortened: as §1
DU-145 = experiment: Antiproliferative activity against human DU145 cells assessed as growth inhibition; assay type: functional; procedure, shortened: as §1
OVCAR-3 = experiment: Antiproliferative activity against human OVCAR3 cells assessed as growth inhibition; assay type: functional; procedure, shortened: as §1
HOP-62 = experiment: Antiproliferative activity against human HOP62 cells assessed as growth inhibition; assay type: functional; procedure, shortened: as §1
Danio rerio [3] = organism: Danio rerio; experiment: Toxicity in zebrafish embryo assessed as increase in bent tail at 0.1 uM preincubated for 1 hr measured after 24 to 120 hrs; conditions: in vivo
Procedure, shortened: (§2)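 Wild-type AB zebrafish embryos, 4 clutch replicates of 40 embryos each, held at 28 °C through 120 hpf. Exposed in Petri dishes to 10, 1, 0.1 or 0.01 μM compound in filtered fish water with 0.1% DMSO. Water-only and DMSO controls included. Mortality, hatching and gross malformations observed.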

[4] = Toxicity in zebrafish embryo assessed as survival at 1 uM preincubated for 1 hr measured after 48 hrs (reference value: 84.4 +/- 8.5%); set-up: species or system Danio rerio; conditions: zebrafish embryos
[5] = Toxicity in zebrafish embryo assessed as survival at 0.1 uM preincubated for 1 hr measured after 120 hrs (reference value: 82.5 +/- 8.4%); set-up: species or system Danio rerio; conditions: zebrafish embryos
[6] = Toxicity in zebrafish embryo assessed as survival at 0.1 uM preincubated for 1 hr measured after 48 hrs (reference value: 84.4 +/- 8.5%); set-up: species or system Danio rerio; conditions: zebrafish embryos
Danio rerio [7] = organism: Danio rerio; experiment: Toxicity in zebrafish embryo assessed as hatching rate at 0.1 uM preincubated for 1 hr measured after 24 to 120 hrs; conditions: in vivo; procedure, shortened: as §2
[8] = Toxicity in zebrafish embryo assessed as survival at 10 uM preincubated for 1 hr measured after 24 to 120 hrs (reference value: 82.5 to 86.2%); set-up: species or system Danio rerio; conditions: zebrafish embryos
[9] = Toxicity in zebrafish embryo assessed as survival at 0.01 uM preincubated for 1 hr measured after 72 hrs (reference value: 82.5 +/- 8.4%); set-up: species or system Danio rerio; conditions: zebrafish embryos
[10] = Toxicity in zebrafish embryo assessed as survival at 0.01 uM preincubated for 1 hr measured after 48 hrs (reference value: 84.4 +/- 8.5%); set-up: species or system Danio rerio; conditions: zebrafish embryos
[11] = Toxicity in zebrafish embryo assessed as survival at 1 uM preincubated for 1 hr measured after 96 hrs (reference value: 82.5 +/- 8.4%); set-up: species or system Danio rerio; conditions: zebrafish embryos
[12] = Toxicity in zebrafish embryo assessed as survival at 0.01 uM preincubated for 1 hr measured after 120 hrs (reference value: 82.5 +/- 8.4%); set-up: species or system Danio rerio; conditions: zebrafish embryos
[13] = Toxicity in zebrafish embryo assessed as survival at 0.1 uM preincubated for 1 hr measured after 72 hrs (reference value: 82.5 +/- 8.4%); set-up: species or system Danio rerio; conditions: zebrafish embryos
Danio rerio [14] = experiment: Toxicity in zebrafish embryo assessed as increase in yolk sac edema at 0.1 uM preincubated for 1 hr measured after 24 to 120 hrs; conditions: in vivo; procedure, shortened: as §2
[15] = Toxicity in zebrafish embryo assessed as survival at 1 uM preincubated for 1 hr measured after 72 hrs (reference value: 82.5 +/- 8.4%); set-up: species or system Danio rerio; conditions: zebrafish embryos
[16] = Toxicity in zebrafish embryo assessed as survival at 1 uM preincubated for 1 hr measured after 120 hrs (reference value: 82.5 +/- 8.4%); set-up: species or system Danio rerio; conditions: zebrafish embryos
[17] = Toxicity in zebrafish embryo assessed as survival at 0.01 uM preincubated for 1 hr measured after 24 hrs (reference value: 86.2 +/- 8.5%); set-up: species or system Danio rerio; conditions: zebrafish embryos
[18] = Toxicity in zebrafish embryo assessed as survival at 0.1 uM preincubated for 1 hr measured after 96 hrs (reference value: 82.5 +/- 8.4%); set-up: species or system Danio rerio; conditions: zebrafish embryos
[19] = Toxicity in zebrafish embryo assessed as survival at 1 uM preincubated for 1 hr measured after 24 hrs (reference value: 86.2 +/- 8.5%); set-up: species or system Danio rerio; conditions: zebrafish embryos
[20] = Toxicity in zebrafish embryo assessed as survival at 0.01 uM preincubated for 1 hr measured after 96 hrs (reference value: 82.5 +/- 8.4%); set-up: species or system Danio rerio; conditions: zebrafish embryos
[21] = Toxicity in zebrafish embryo assessed as survival at 0.1 uM preincubated for 1 hr measured after 24 hrs (reference value: 86.2 +/- 8.5%); set-up: species or system Danio rerio; conditions: zebrafish embryos
PBMC = experiment: Induction of DNA damage in human PBMC assessed as gamma-H2AX foci formation at 0.1 to 1 uM after 2 hrs by confocal microscopy; assay type: cell-based
CCRF-CEM = experiment: Induction of DNA damage in human CCRF-CEM cells assessed as gamma-H2AX foci formation at 0.1 to 1 uM after 2 hrs by confocal microscopy; assay type: functional, cell-based

| SMILES | GI50 (MCF7) | GI50 (SF-539) | Top1-mediated DNA cleavage activity (active/not active) [1] | GI50 (UACC-62) | GI50 (HCT-116) | GI50 (DU-145) | GI50 (OVCAR-3) | GI50 (HOP-62) | Activity (PBMC) | Activity (CCRF-CEM) | further results |
| --- | --- | --- | --- | --- | --- | --- | --- | --- | --- | --- | --- |
| CCNCCCn1c2c(c3ccc(Cl)cc3c1=O)C(=O)c1cc(OC)cnc1-2 | < 10 nM | 506 nM | Active | 532 nM | 203 nM | 208 nM | 2130 nM | 122 nM |  |  | IC50 [2]: > 111000 nM; GI50 (SN12C): 675 nM |
| COc1cnc2c(c1)C(=O)c1c-2n(CCCn2ccnc2)c(=O)c2cc(Cl)ccc12 | < 10 nM | 38 nM | Active | 28 nM | 14 nM | 43 nM | 120 nM | 20 nM |  |  | Activity (Danio rerio [3]): Non-Toxic; survival at 48 h, 1 µM [4]: 1.2%; survival at 120 h, 0.1 µM [5]: 50.6%; survival at 48 h, 0.1 µM [6]: 54.4%; Activity (Danio rerio [7]): Non-Toxic; survival at 10 µM [8]: 0%; survival at 72 h, 0.01 µM [9]: 63.1%; survival at 48 h, 0.01 µM [10]: 65.6%; survival at 96 h, 1 µM [11]: 1.2%; survival at 120 h, 0.01 µM [12]: 61.9%; survival at 72 h, 0.1 µM [13]: 51.9%; Activity (Danio rerio [14]): Non-Toxic; survival at 72 h, 1 µM [15]: 1.2%; survival at 120 h, 1 µM [16]: 1.2%; survival at 24 h, 0.01 µM [17]: 67.5%; survival at 96 h, 0.1 µM [18]: 50.6%; survival at 24 h, 1 µM [19]: 10.6%; survival at 96 h, 0.01 µM [20]: 61.8%; survival at 24 h, 0.1 µM [21]: 55.6% |
| COc1cc2c3c(n(CCCNCCO)c(=O)c2cc1OC)-c1cc2c(cc1C3=O)OCO2 [LMP-744] |  |  |  |  |  |  |  |  | Non-Toxic | Active |  |
| CC[C@@]1(O)C(=O)OCc2c1cc1n(c2=O)Cc2cc3ccccc3nc2-1 [CAMPTOTHECIN] | 13 nM |  |  |  |  |  |  |  | Non-Toxic | Active |  |
| COc1cnc2c(c1)C(=O)c1c-2n(CCCN2CCC(O)CC2)c(=O)c2cc(Cl)ccc12 | 42 nM | 430 nM | Active | 190 nM | 98 nM | 270 nM | 1420 nM | 94 nM | Non-Toxic | Active |  |
